Legend:
[1] = biological target: T1, Phospholipase A2 group V (Homo sapiens) (UniProt P39877); test: Inhibition of human group 5 sPLA2 at 0.091 mol fraction by mixed micelle-based assay
T1 sequence (whole entry): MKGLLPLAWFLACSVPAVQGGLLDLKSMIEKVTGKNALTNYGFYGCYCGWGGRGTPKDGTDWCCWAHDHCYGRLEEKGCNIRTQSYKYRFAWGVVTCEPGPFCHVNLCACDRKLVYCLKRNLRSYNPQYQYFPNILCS
In short: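 Modified Dole assay. Inhibitor present at 0.091 mole fraction of the total substrate interface; percent inhibition recorded.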

[2] = biological target: T2, 85/88 kDa calcium-independent phospholipase A2 (Homo sapiens) (UniProt O60733); test: Inhibition of human group 6A iPLA2 by mixed micelle-based assay
T2 sequence (whole entry): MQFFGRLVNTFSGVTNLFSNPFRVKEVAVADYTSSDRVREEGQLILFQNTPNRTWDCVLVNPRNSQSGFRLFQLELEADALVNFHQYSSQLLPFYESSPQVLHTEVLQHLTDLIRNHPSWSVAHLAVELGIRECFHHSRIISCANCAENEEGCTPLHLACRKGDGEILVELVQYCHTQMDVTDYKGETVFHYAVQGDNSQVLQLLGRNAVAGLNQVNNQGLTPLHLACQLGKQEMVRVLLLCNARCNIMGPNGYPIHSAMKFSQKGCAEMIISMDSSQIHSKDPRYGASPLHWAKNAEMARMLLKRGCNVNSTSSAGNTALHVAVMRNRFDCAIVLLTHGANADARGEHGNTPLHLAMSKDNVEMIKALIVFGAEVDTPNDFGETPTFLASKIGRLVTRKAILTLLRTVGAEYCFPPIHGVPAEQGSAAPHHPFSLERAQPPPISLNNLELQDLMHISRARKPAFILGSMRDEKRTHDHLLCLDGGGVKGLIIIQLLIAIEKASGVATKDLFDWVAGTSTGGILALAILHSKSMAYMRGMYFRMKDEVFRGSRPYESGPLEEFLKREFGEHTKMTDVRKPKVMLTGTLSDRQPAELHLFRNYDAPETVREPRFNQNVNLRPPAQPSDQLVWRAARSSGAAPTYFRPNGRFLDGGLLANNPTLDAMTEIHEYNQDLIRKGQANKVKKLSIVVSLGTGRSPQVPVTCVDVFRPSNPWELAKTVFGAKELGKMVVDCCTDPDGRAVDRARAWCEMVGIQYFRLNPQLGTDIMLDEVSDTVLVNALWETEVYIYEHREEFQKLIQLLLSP
In short: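 Modified Dole assay. Buffer: 200 mM HEPES pH 7.0, 1 mM ATP, 2 mM DTT, 0.1 mg/ml BSA. XI(50) is the inhibitor mole fraction in the total interface causing 50% inhibition. It was estimated for compounds exceeding 90% inhibition at 0.091 mole fraction.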

[3] = biological target: T2, 85/88 kDa calcium-independent phospholipase A2 (Homo sapiens); test: Inhibition of human group 6A iPLA2 at 0.091 mol fraction by mixed micelle-based assay
In short: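 Modified Dole assay. Buffer: 200 mM HEPES pH 7.0, 1 mM ATP, 2 mM DTT, 0.1 mg/ml BSA. Percent inhibition read with inhibitor at 0.091 mole fraction of the total substrate interface.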

[4] = biological target: T3, Cytosolic phospholipase A2 (Homo sapiens) (UniProt P47712); test: Inhibition of human group 4A cPLA2 by mixed micelle-based assay
T3 sequence (whole entry): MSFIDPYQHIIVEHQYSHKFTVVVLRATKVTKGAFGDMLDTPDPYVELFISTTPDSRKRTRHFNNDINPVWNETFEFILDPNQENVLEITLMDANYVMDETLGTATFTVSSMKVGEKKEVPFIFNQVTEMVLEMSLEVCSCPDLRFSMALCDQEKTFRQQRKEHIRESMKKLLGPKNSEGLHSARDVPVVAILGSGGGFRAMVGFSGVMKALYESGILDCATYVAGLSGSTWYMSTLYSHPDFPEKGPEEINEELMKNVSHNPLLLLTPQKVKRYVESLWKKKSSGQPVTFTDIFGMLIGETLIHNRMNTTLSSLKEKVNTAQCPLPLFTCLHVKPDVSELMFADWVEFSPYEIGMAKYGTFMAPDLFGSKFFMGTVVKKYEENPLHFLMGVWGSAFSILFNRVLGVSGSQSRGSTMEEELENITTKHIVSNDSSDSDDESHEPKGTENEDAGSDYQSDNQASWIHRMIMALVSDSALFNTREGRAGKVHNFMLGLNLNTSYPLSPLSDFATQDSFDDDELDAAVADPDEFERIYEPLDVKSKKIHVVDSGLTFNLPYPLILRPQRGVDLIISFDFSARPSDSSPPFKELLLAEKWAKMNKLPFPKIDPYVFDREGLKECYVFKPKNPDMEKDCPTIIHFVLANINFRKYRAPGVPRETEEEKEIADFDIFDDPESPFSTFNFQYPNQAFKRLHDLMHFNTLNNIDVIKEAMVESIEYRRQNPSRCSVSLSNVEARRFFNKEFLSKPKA
In short: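 Buffer: 100 mM HEPES pH 7.5, 90 μM CaCl2, 2 mM DTT, 0.1 mg/ml BSA. XI(50) is the inhibitor mole fraction in the total substrate interface that gives 50% inhibition. It was estimated for compounds giving >90% inhibition at 0.091 mole fraction.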

[5] = biological target: T3, Cytosolic phospholipase A2 (Homo sapiens); test: Inhibition of human group 4A cPLA2 at 0.091 mol fraction by mixed micelle-based assay
In short: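 Modified Dole assay, radiolabel release. Buffer: 100 mM HEPES pH 7.5, 90 μM CaCl2, 2 mM DTT, 0.1 mg/ml BSA. Percent inhibition measured with inhibitor at 0.091 mole fraction of the total substrate interface.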

[6] = biological target: T1, Phospholipase A2 group V (Homo sapiens); test: Inhibition of human group 5 sPLA2 by mixed micelle-based assay
In short: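 Modified Dole assay. XI(50) is the inhibitor mole fraction of the total interface that halves activity. It was estimated only where inhibition at 0.091 mole fraction exceeded 90%.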

SMILES | inhibition [1] [%] | XI50 [2] | inhibition [3] [%] | XI50 [4] | inhibition [5] [%] | XI50 [6]
CCCCCCCCCCCCCCCC(=O)C(F)(F)F | 79 | 0.0195 | 92 | 0.0223 | 96 | –
CCCCCCOc1ccc(CCCCC(=O)C(F)(F)F)cc1 | 86 | 0.0169 | 91 | 0.0098 | 92 | –
O=C(CCCCc1ccccc1)C(F)(F)F | < 25 | 0.0096 | 96 | – | 38 | –
O=C(CCCCCc1ccccc1)C(F)(F)C(F)(F)F | 46 | 0.0065 | 98 | – | 56 | –
OC(O)(C(F)(F)F)C(F)(F)CCCc1ccccc1 | 59 | – | 49 | – | 27 | –
CCCCCCCCCCCCCCC(F)C(=O)C(F)(F)F (stereo not drawn) | 86 | 0.0011 | 93 | 0.0167 | 94 | 0.0236
O=C(CCCCCCc1ccccc1)C(F)(F)F | 53 | 0.0018 | 99 | – | 68 | –
CCCCCCCCCCOc1ccc(CCCCC(=O)C(F)(F)F)cc1 | 84 | 0.0166 | 94 | 0.0116 | 95 | –
O=C(CCCCc1ccccc1)C(F)(F)C(F)(F)F | 28 | 0.0073 | 98 | – | < 25 | –
CCCCCCOc1ccc(CCC(=O)C(F)(F)C(F)(F)F)cc1 | 86 | 0.0075 | 95 | – | 73 | –

The remaining lines, values ahead:

inhibition [1] [%] | XI50 [2] | inhibition [3] [%] | XI50 [4] | inhibition [5] [%] | XI50 [6] | SMILES
75 | 0.0065 | 98 | – | 65 | – | O=C(CCCCCCc1ccccc1)C(F)(F)C(F)(F)F
49 | – | 71 | – | 88 | – | O=C(CCc1ccc(OCc2ccccc2)cc1)C(F)(F)F
80 | 0.0208 | 94 | 0.0156 | 96 | – | CCCCCCCCCCOc1ccc(CCC(=O)C(F)(F)F)cc1
82 | 0.0328 | 85 | 0.0199 | 91 | – | CCCCCCOc1ccc(CCC(=O)C(F)(F)F)cc1
43 | – | 50 | – | < 25 | – | CCCCCCCCCCCCCCCC(=O)C(F)(F)C(F)(F)F
48 | 0.0025 | 96 | – | 62 | – | O=C(CCCCCc1ccccc1)C(F)(F)F

From ChEMBL document CHEMBL1151758, “Synthesis of polyfluoro ketones for selective inhibition of human phospholipase A2 enzymes” (J Med Chem, 2008)
